A selection: hits, their analogues and other compounds. The true share with any hit is near 2.3%.
TRPC6 act = mouse TRPC6 channel activation. HEK293-TRPC6 membrane potential dye fluorescence; stronger effect = higher value. B-score at 10 µM. 310,000 tested, 0.13% active;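 active = B-score of the integrated fluorescence ratio above library mean plus 3 SD, and starting fluorescence ratio within library mean plus 5 SD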;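 note: higher score means more depolarization so channel activation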
Target sequence (Q61143 whole entry, looked up): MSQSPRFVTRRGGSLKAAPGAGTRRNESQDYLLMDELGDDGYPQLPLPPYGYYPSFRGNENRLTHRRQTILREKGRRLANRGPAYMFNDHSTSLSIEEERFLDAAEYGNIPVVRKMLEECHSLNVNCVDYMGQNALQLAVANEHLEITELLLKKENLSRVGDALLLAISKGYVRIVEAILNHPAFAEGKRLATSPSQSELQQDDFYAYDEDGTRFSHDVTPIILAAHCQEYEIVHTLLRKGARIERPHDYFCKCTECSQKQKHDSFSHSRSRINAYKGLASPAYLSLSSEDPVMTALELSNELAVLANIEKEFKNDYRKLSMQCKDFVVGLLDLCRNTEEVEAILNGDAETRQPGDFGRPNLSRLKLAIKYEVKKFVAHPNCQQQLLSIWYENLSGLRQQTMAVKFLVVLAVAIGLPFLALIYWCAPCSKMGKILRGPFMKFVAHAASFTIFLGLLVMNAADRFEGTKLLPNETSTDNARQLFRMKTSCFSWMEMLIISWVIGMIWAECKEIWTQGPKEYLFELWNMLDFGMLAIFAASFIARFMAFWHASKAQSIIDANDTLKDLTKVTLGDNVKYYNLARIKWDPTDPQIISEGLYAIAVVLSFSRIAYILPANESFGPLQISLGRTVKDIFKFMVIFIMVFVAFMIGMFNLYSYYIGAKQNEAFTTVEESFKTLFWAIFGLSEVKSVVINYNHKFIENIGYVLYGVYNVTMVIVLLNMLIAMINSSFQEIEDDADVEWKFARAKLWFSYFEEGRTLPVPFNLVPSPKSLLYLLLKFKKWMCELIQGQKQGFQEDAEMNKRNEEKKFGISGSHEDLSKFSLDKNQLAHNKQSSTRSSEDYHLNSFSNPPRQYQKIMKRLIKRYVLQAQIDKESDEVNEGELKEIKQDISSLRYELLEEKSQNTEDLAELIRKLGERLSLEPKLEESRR
TRPC4 act = activators of mouse TRPC4 channel. Q9QUQ5. HEK293 TRPC4beta/mu-opioid, Fluo4 calcium fluorescence; stronger effect = higher value. B-score at 10 µM. 310,000 tested, 0.49% active;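 active = B-score above 5 SD of library B-scores, and initial fluorescence ratio not above library mean plus 5 SD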;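 note: positive B-score marks a calcium rise read as TRPC4 activation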
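Test system: HEK293 cells stably co-expressing mouse TRPC4beta and mu-opioid receptor | Schedule: Fluo4 dye loading 45 min at room temperature, 110 s recording | Measured by: Kinetic Fluo4 calcium fluorescence, 5 s baseline at 1 Hz | Evaluation: B score of integrated ratio | Controls: Buffer (low) and maximal DAMGO (high)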
TRPC4 potent = allosterically enhances the mouse TRPC4 cation channel | B-score at 10 µM | HEK293 TRPC4beta/mu-opioid, DAMGO EC20, Fluo-4 Ca2+ flux; stronger effect = higher value | 310,000 tested, 0.42% active | AID 2227;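 active = B-score of calcium response area above 5 SD of library B-scores, with initial fluorescence ratio within 5 SD of library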
TRPC4 inh = TRPC4 (mouse) channel inhibition | HEK293 TRPC4beta/mu-opioid, DAMGO-evoked Fluo4 calcium flux; stronger effect = lower value | 300,000 tested, 0.39% active | Q9QUQ5 | B-score at 10 µM;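 active = B-score over 3 SD under the library average, no early fluorescence shift, positive overall ratio signal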
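Material: HEK293 cells with stable TRPC4beta plus mu-opioid receptor expression; probe or stimulus: DAMGO in two steps, submaximal then maximal; technique: Fluo4 calcium fluorescence by kinetic imaging, 5 s 1 Hz baseline; measure: integrated fluorescence ratio relative to baseline, converted to per-well B score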
TRPC6 inhibitor = blocks the mouse TRPC6 cation channel; AID 2553; B-score at 10 µM; 310,000 tested, 1.1% active; HEK293-TRPC6, membrane potential dye, ACh-evoked depolarization; stronger effect = lower value; Q61143;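 active = B-score under library mean minus 3 SD, initial fluorescence not abnormally high, positive integrated signal ratio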;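 note: B-score derived from integrated fluorescence ratio over the kinetic read; more negative B-score means stronger inhibition of depolarization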
TRPC4 spec 2 = second check of whether TRPC6 inhibitors also affect mouse TRPC4; shares compounds with TRPC6 inhibitor; HEK293 TRPC4/MOR, membrane potential dye fluorescence; channel activated by saturating DAMGO dose; inhibition, % at 10 µM; 920 tested, 42% active; AID 2776;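 active = compounds whose fluorescence signal differed from control wells by over 3 SD, either direction, in both duplicate plates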
TRPC4 spec = mouse TRPC4 off-target activity of TRPC6 inhibitors; shares compounds with TRPC6 inhibitor; HEK293 TRPC4/mu-opioid, membrane potential fluorescence; activity change, negative = inhibition, % at 10 µM; 920 tested, 61% active; AID 2777;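 active = rise or fall in signal beyond 3 SD of buffer-only wells in both replicate plates, either sign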;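 note: integrated kinetic ratio of fluorescence range over baseline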
HEK293 MPD ctr 2-1 = second check of TRPC6 inhibitor effects in parental HEK293 cells; shares compounds with TRPC6 inhibitor; parental HEK293 membrane potential dye fluorescence; maximal acetylcholine challenge after compound addition; signal change vs control, % at 10 µM; 920 tested, 31% active; AID 2779;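 active = membrane potential signal moving either way by over 3 SD of the maximum-effect control, in both duplicate plates, meaning non-specific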
HEK293 MPD ctr-1 = counter-screen for TRPC6 inhibitors: effect in parental HEK293 cells; shares compounds with TRPC6 inhibitor; parental HEK293 membrane potential dye fluorescence; membrane potential signal change, % at 10 µM; 920 tested, 60% active;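 active = membrane potential signal shifting up or down by more than 3 SD of buffer-only wells, on both duplicate plates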
HEK293 MPD ctr-2 = counter-screen for TRPC6 modulators: effect in parental HEK293 cells. shares compounds with TRPC6 inhibitor. 2,400 tested, 51% active. membrane potential signal change, % at 10 µM. membrane potential dye fluorescence. AID 488924;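 active = membrane potential signal moves up or down beyond 5 SD from buffer-only wells, on both duplicate plates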
HEK293 MPD ctr 2-2 = second counter-screen for TRPC6 modulators: effect in parental HEK293 cells; shares compounds with TRPC6 inhibitor; membrane potential dye fluorescence; after compound, maximal acetylcholine stimulation; inhibition, % at 10 µM; 2,400 tested, 14% active; AID 488926;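 active = membrane potential signal drops by more than 5 SD from the mean control signal, in both duplicate plates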
TRPC4/MOR mod = mouse TRPC4 off-target activity of TRPC6 modulators; shares compounds with TRPC6 inhibitor; HEK293 TRPC4/mu-opioid, membrane potential fluorescence; percent change from control (negative = decrease, positive = increase), % at 10 µM; 2,400 tested, 69% active; AID 488927;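 active = membrane potential signal moved up or down beyond 5 SD of buffer control wells, in both duplicate plates, actives on both sides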
TRPC4 ctr inh 2 = second check of whether TRPC6 modulators also affect mouse TRPC4; shares compounds with TRPC6 inhibitor; HEK293 TRPC4/mu-opioid, membrane potential dye fluorescence; stimulated with maximal-effect DAMGO; inhibition, % at 10 µM; 2,400 tested, 55% active; AID 488928;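 active = drop in membrane potential signal beyond 5 SD of the control wells in both duplicate plates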;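 note: TRPC4 counter screen for TRPC6 hits run under conditions tuned for TRPC6 not TRPC4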
TRPC6 inh conf = mouse TRPC6 inhibitor confirmation; 3,300 tested, 43% active; HEK293-TRPC6, membrane potential dye, ACh-evoked depolarization; AID 488960; inhibition, % at 10 µM; shares compounds with TRPC6 inhibitor;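 active = fluorescence ratio falls more than 5 SD below the full-stimulation control mean, in both duplicate runs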;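 note: integrated fluorescence ratio of peak minus minimum over baseline after agonist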
TRPC6 act conf = mouse TRPC6 activator confirmation; shares compounds with TRPC6 inhibitor; HEK293-TRPC6 membrane potential dye fluorescence, FDSS; activation, % at 10 µM; 2,800 tested, 11% active; AID 488961;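 active = ratio signal rise beyond 5 SD above unstimulated control wells' mean, seen in both duplicate runs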
A number is an active result; . = inactive; / = no result shown.

SMILES	TRPC6 act	TRPC4 act	TRPC4 potent	TRPC4 inh	TRPC6 inhibitor	HEK293 MPD ctr-2	HEK293 MPD ctr 2-2	TRPC4/MOR mod	TRPC4 ctr inh 2	TRPC6 inh conf	TRPC6 act conf	others
Cc1ccc(-c2nnc(SCC(=O)NNC(=O)COc3cccc(C)c3)n2C)cc1	.	.	.	.	.	/	/	/	/	/	/
CCCN1CCC(=O)N([C@H](CSc2ccc(OC)cc2)Cc2ccccc2)CC1	.	.	.	.	.	/	/	/	/	/	/
COc1ccc(C(=O)Nc2cc([N+](=O)[O-])ccc2N2CCN(C)CC2)cc1	.	.	.	.	-17	-386%	111%	-60%	82%	86%	.
COc1ccc2[nH]c3c(c2c1)CCNC3c1ccc([N+](=O)[O-])o1 (stereo unspecified)	.	.	.	.	.	/	/	/	/	/	/
CCOC(=O)c1ccc(NC(=S)N(CCCN2CCCCCC2)Cc2ccco2)cc1	.	.	.	.	-5.7	.	.	.	77%	56%	.
Cc1cc(C)c(Cn2cnc(-c3ccc([N+](=O)[O-])cc3)c2)c(C)c1	.	.	.	.	.	/	/	/	/	/	/
CCc1ccccc1NS(=O)(=O)c1ccc2c(c1)NC(=O)CC(=O)N2	.	.	.	.	-9.36	/	/	/	/	.	.	TRPC4 spec 2=.;TRPC4 spec=.;HEK293 MPD ctr 2-1=.;HEK293 MPD ctr-1=.
COc1ccc(N2CCN(c3cc(C)nc4ccc(OC)cc34)CC2)cc1	.	.	.	.	-5.64	-228.5%	.	-42.0%	65.0%	62.5%	.
Cc1c(NC(=O)COC(=O)COc2ccc(Nc3ccccc3)cc2)c(=O)n(-c2ccccc2)n1C	.	.	.	.	.	/	/	/	/	/	/
CC(=O)O[C@@H]1[C@@H](OC(C)=O)[C@H](n2ccc3cc([N+](=O)[O-])ccc32)OC[C@@H]1OC(C)=O	.	.	.	.	.	/	/	/	/	/	/
Cc1cc(N2CCN(C)CC2)nc2ccc(NC(=S)NC3CC3)cc12	.	.	.	.	.	/	/	/	/	/	/
Cc1c(C)n(C)c2ccc(C(=O)N3CCN(c4ccccc4)CC3)cc12	.	.	.	.	-7.2	.	.	.	.	40%	.
CSc1ccc(C(=O)C2CCCN(Cc3ccc(N4CCNC4=O)cc3)C2)cc1 (stereo unspecified)	.	.	.	.	-5.8	.	.	.	88%	55%	.
O=C(CN1CCCC1)Nc1ccc(-c2nc3cc(NC(=O)CN4CCCC4)ccc3o2)cc1	12	.	.	.	.	218%	.	28%	.	.	76%
COc1ccc(OC)c(Nc2nc(NCCO)c3ccccc3n2)c1	.	.	.	-5	-9	/	/	/	/	79%	.	TRPC4 spec 2=44%;TRPC4 spec=-24%;HEK293 MPD ctr 2-1=32%;HEK293 MPD ctr-1=-274%
CC(C)(C)c1ccc(OCCCNC2CCCC2)cc1	.	.	.	.	-5.8	209%	62%	47%	40%	66%	/
OCC1(CCc2ccccc2)CCCN(CCCC(F)(F)F)C1 (stereo unspecified)	.	.	.	.	.	/	/	/	/	/	/
Cc1ccc2cccnc2c1N	.	.	.	.	.	/	/	/	/	/	/
CCOC(=O)N1CCC(N2Cc3cccc(C(=O)Nc4cccc(F)c4)c3C2=O)CC1	.	.	.	.	-9.2	/	/	/	/	90%	.	TRPC4 spec 2=.;TRPC4 spec=.;HEK293 MPD ctr 2-1=-12%;HEK293 MPD ctr-1=.
CCCn1c(=N)n(CC(=O)c2ccc(Cl)cc2)c2ccccc21	.	.	.	.	-7.3	/	/	/	/	.	.	TRPC4 spec 2=26%;TRPC4 spec=35%;HEK293 MPD ctr 2-1=258%;HEK293 MPD ctr-1=3.4%
CCN1CCN(c2ccc(S(=O)(=O)N3CCCCC3)cc2NC(=O)c2cccc(C)c2)CC1	.	.	.	.	.	/	/	/	/	/	/
Cc1sc2cc(-c3cccc([N+](=O)[O-])c3)c(-c3cccc([N+](=O)[O-])c3)c[n+]2c1C	.	.	.	.	-6.71	-332.0%	96.5%	-54.0%	66.5%	73.5%	.
CCOC(=O)c1ccc(NC(=O)CN(Cc2ccc(Cl)cc2)S(C)(=O)=O)cc1	.	.	.	.	-6.6	/	/	/	/	.	.	TRPC4 spec 2=.;TRPC4 spec=-12%;HEK293 MPD ctr 2-1=.;HEK293 MPD ctr-1=.
CCN(CC)CCCNc1oc(-c2cccc(Cl)c2)nc1C#N	.	.	.	.	-6.1	.	.	.	34.0%	53.5%	.
CC1CCCCC1NC(=O)CSc1nncn1N (stereo unspecified)	.	.	.	.	.	/	/	/	/	/	/
SMILES	TRPC6 act	TRPC4 act	TRPC4 potent	TRPC4 inh	TRPC6 inhibitor	HEK293 MPD ctr-2	HEK293 MPD ctr 2-2	TRPC4/MOR mod	TRPC4 ctr inh 2	TRPC6 inh conf	TRPC6 act conf	others
Cc1ccc(Nc2nc(NCCO)c3ccccc3n2)cc1C	.	.	.	.	-6.5	.	77%	-16%	86%	79%	.
CCN(CC)CCSc1nc2ccccc2c(=S)n1-c1ccccc1	.	.	.	.	-7.32	/	/	/	/	.	.	TRPC4 spec 2=33.0%;TRPC4 spec=3.5%;HEK293 MPD ctr 2-1=237.5%;HEK293 MPD ctr-1=7.1%
CCOC(=O)C1CCN(c2cc(C)nc3ccc(OC)cc23)CC1	.	.	.	.	-8.94	-235.5%	85.0%	-36.5%	69.5%	86.5%	.
COc1ccc2c(c1)c(C(=O)CN1CCc3ccccc3C1)c(C)n2C	.	.	.	.	-6.45	-88.5%	.	-16.5%	59.0%	43.5%	.
Cc1nn(CC#N)c(=O)n1-c1ccc(Cl)cc1	.	.	.	.	.	/	/	/	/	/	/
Cc1cc(C)c2c(c1)/C(=N/NS(=O)(=O)c1ccccc1)CCC2	.	.	.	.	.	/	/	/	/	/	/
O=C(Nc1ccc(Cl)c([N+](=O)[O-])c1)C(Sc1ccccc1)c1ccccc1 (stereo unspecified)	.	.	.	.	.	/	/	/	/	/	/
O=C(Cn1[nH]c(=O)c2ccccc2c1=O)OCC(=O)N1CCCc2ccccc21	.	.	.	.	.	/	/	/	/	/	/

From PubChem
